ChEMBL document CHEMBL1811814, “Synthesis and evaluation of indole, pyrazole, chromone and pyrimidine based conjugates for tumor growth inhibitory activities--development of highly efficacious cytotoxic agents” (Eur J Med Chem, 2010)

What was measured:
Type in all cases: functional
Parameters in all cases: scale not given: the % may be the effect or the level left
HL-60(TB) = experiment: Growth inhibition of human HL-60(TB) cells assessed tumor cell growth at 10^-5 M
Summary of the method: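 HL-60(TB), part of the 60-line panel, tested at a single concentration of 10^-5 M. The read-out is percent tumor cell growth relative to untreated growth.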

K562 = experiment: Growth inhibition of human K562 cells assessed tumor cell growth at 10^-5 M
Summary of the method: (§1)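 NCI 60-human-tumor-cell-line panel screen. Each compound was tested at a single concentration of 10^-5 M, and percent growth of tumor cells was recorded for each cell line. Growth inhibition was expressed from these percent-growth values.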

MOLT-4 = experiment: Growth inhibition of human MOLT4 cells assessed tumor cell growth at 10^-5 M; summary of the method: as §1
[1] = Growth inhibition of human […] cells assessed tumor cell growth at 10^-5 M; summary of the method: as §1
SR = experiment: Growth inhibition of human SR cells assessed tumor cell growth at 10^-5 M
Summary of the method: (§2)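 Single-dose screen at 10^-5 M across the 60 human tumor cell line panel, run to NCI standards. The value is the percent growth of each cell line in the presence of compound. Compounds active at this dose moved on to five-concentration testing (10^-4 to 10^-8 M).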

A549 = experiment: Growth inhibition of human A549 cells assessed tumor cell growth at 10^-5 M; summary of the method: as §1
EKVX = experiment: Growth inhibition of human EKVX cells assessed tumor cell growth at 10^-5 M; summary of the method: as §1
HOP-62 = experiment: Growth inhibition of human HOP62 cells assessed tumor cell growth at 10^-5 M; summary of the method: as §1
NCI-H23 = experiment: Growth inhibition of human NCI-H23 cells assessed tumor cell growth at 10^-5 M; summary of the method: as §1
NCI-H322M = experiment: Growth inhibition of human NCI-H322M cells assessed tumor cell growth at 10^-5 M; summary of the method: as §1
NCI-H460 = experiment: Growth inhibition of human NCI-H460 cells assessed tumor cell growth at 10^-5 M; summary of the method: as §1
NCI-H522 = experiment: Growth inhibition of human NCI-H522 cells assessed tumor cell growth at 10^-5 M; summary of the method: as §1
COLO 205 = experiment: Growth inhibition of human COLO205 cells assessed tumor cell growth at 10^-5 M; summary of the method: as §1
HCT-116 = experiment: Growth inhibition of human HCT116 cells assessed tumor cell growth at 10^-5 M; summary of the method: as §1
HCT-15 = experiment: Growth inhibition of human HCT15 cells assessed tumor cell growth at 10^-5 M; summary of the method: as §1
HT-29 = experiment: Growth inhibition of human HT-29 cells assessed tumor cell growth at 10^-5 M; summary of the method: as §1
KM12 = experiment: Growth inhibition of human KM12 cells assessed tumor cell growth at 10^-5 M; summary of the method: as §1
SW-620 = experiment: Growth inhibition of human SW620 cells assessed tumor cell growth at 10^-5 M; summary of the method: as §2
SF-268 = experiment: Growth inhibition of human SF268 cells assessed tumor cell growth at 10^-5 M; summary of the method: as §1
SF-295 = experiment: Growth inhibition of human SF295 cells assessed tumor cell growth at 10^-5 M; summary of the method: as §1
SF-539 = experiment: Growth inhibition of human SF539 cells assessed tumor cell growth at 10^-5 M; summary of the method: as §1
SNB-19 = experiment: Growth inhibition of human SNB19 cells assessed tumor cell growth at 10^-5 M; summary of the method: as §2
SNB-75 = experiment: Growth inhibition of human SNB75 cells assessed tumor cell growth at 10^-5 M; summary of the method: as §2
U-251 = experiment: Growth inhibition of human U251 cells assessed tumor cell growth at 10^-5 M; summary of the method: as §2
LOX IMVI = experiment: Growth inhibition of human LOXIMVI cells assessed tumor cell growth at 10^-5 M; summary of the method: as §1
Malme-3M = experiment: Growth inhibition of human MALME-3M cells assessed tumor cell growth at 10^-5 M; summary of the method: as §1
M14 = experiment: Growth inhibition of human M14 cells assessed tumor cell growth at 10^-5 M; summary of the method: as §1
MDA-MB-435 = experiment: Growth inhibition of human MDA-MB-435 cells assessed tumor cell growth at 10^-5 M; summary of the method: as §1
SK-MEL-2 = experiment: Growth inhibition of human SK-MEL-2 cells assessed tumor cell growth at 10^-5 M; summary of the method: as §1
SK-MEL-28 = experiment: Growth inhibition of human SK-MEL-28 cells assessed tumor cell growth at 10^-5 M; summary of the method: as §1
SK-MEL-5 = experiment: Growth inhibition of human SK-MEL-5 cells assessed tumor cell growth at 10^-5 M; summary of the method: as §1
UACC-62 = experiment: Growth inhibition of human UACC62 cells assessed tumor cell growth at 10^-5 M; summary of the method: as §2
IGROV-1 = experiment: Growth inhibition of human IGROV1 cells assessed tumor cell growth at 10^-5 M; summary of the method: as §1
OVCAR-3 = experiment: Growth inhibition of human OVCAR3 cells assessed tumor cell growth at 10^-5 M; summary of the method: as §1
OVCAR-4 = experiment: Growth inhibition of human OVCAR4 cells assessed tumor cell growth at 10^-5 M; summary of the method: as §1
OVCAR-5 = experiment: Growth inhibition of human OVCAR5 cells assessed tumor cell growth at 10^-5 M; summary of the method: as §1
OVCAR-8 = experiment: Growth inhibition of human OVCAR8 cells assessed tumor cell growth at 10^-5 M; summary of the method: as §1
NCI/ADR-RES = experiment: Growth inhibition of human NCI/ADR-RES cells assessed tumor cell growth at 10^-5 M; summary of the method: as §1
SK-OV-3 = experiment: Growth inhibition of human SKOV3 cells assessed tumor cell growth at 10^-5 M; summary of the method: as §1
786-0 = experiment: Growth inhibition of human 786-0 cells assessed tumor cell growth at 10^-5 M; summary of the method: as §1
A498 = experiment: Growth inhibition of human A498 cells assessed tumor cell growth at 10^-5 M; summary of the method: as §1
ACHN = experiment: Growth inhibition of human ACHN cells assessed tumor cell growth at 10^-5 M; summary of the method: as §1
CAKI-1 = experiment: Growth inhibition of human Caki1 cells assessed tumor cell growth at 10^-5 M; summary of the method: as §1
RXF 393 = experiment: Growth inhibition of human RXF393 cells assessed tumor cell growth at 10^-5 M; summary of the method: as §1
SN12C = experiment: Growth inhibition of human SN12C cells assessed tumor cell growth at 10^-5 M; summary of the method: as §1
TK-10 = experiment: Growth inhibition of human TK10 cells assessed tumor cell growth at 10^-5 M; summary of the method: as §2
UO-31 = experiment: Growth inhibition of human UO31 cells assessed tumor cell growth at 10^-5 M; summary of the method: as §2
PC-3 = experiment: Growth inhibition of human PC3 cells assessed tumor cell growth at 10^-5 M; summary of the method: as §1
DU-145 = experiment: Growth inhibition of human DU145 cells assessed tumor cell growth at 10^-5 M; summary of the method: as §1
MCF7 = experiment: Growth inhibition of human MCF7 cells assessed tumor cell growth at 10^-5 M; summary of the method: as §1
MDA-MB-231 = experiment: Growth inhibition of human MDA-MB-231 cells assessed tumor cell growth at 10^-5 M; summary of the method: as §1
[2] = Growth inhibition of human Hs 578T cells assessed tumor cell growth at 10^-5 M; summary of the method: as §1
T47D = experiment: Growth inhibition of human T47D cells assessed tumor cell growth at 10^-5 M; summary of the method: as §2
MDA-MB-468 = experiment: Growth inhibition of human MDA-MB-468 cells assessed tumor cell growth at 10^-5 M; summary of the method: as §1
NCI-H226 = experiment: Growth inhibition of human NCI-H226 cells assessed tumor cell growth at 10^-5 M; summary of the method: as §1

Work on `O=C1/C(=C\c2cn(Cc3ccccc3)c3ccccc23)c2ccccc2N1Cc1ccccc1` yielded an Activity (HL-60(TB)) of 103.6%, an Activity (K562) of 95.2% and an Activity (MOLT-4) of 98.9%. For the same molecule, the Activity [1] was 76.9%, the Activity (SR) was 96.6% and the Activity (A549) was 81.6%. The Activity (EKVX) was 85.2%, the Activity (HOP-62) was 90.9% and the Activity (NCI-H23) was 88.6%. The Activity (NCI-H322M) was 103.8%, the Activity (NCI-H460) was 88.6% and the Activity (NCI-H522) was 31.8%. For the same molecule, the Activity (COLO 205) was 89.8%, the Activity (HCT-116) was 64.7% and the Activity (HCT-15) was 77.7%. For the same molecule, the Activity (HT-29) was 90%, the Activity (KM12) was 87.9% and the Activity (SW-620) was 97.1%. It also gave an Activity (SF-268) of 92.3%, an Activity (SF-295) of 108.8% and an Activity (SF-539) of 94.7%. It also gave an Activity (SNB-19) of 106.1%, an Activity (SNB-75) of 89.5% and an Activity (U-251) of 92.9%. For the same molecule, the Activity (LOX IMVI) was 84%, the Activity (Malme-3M) was 121.4% and the Activity (M14) was 96.6%. The Activity (MDA-MB-435) was 110.5%, the Activity (SK-MEL-2) was 86.4% and the Activity (SK-MEL-28) was 104.8%. It also gave an Activity (SK-MEL-5) of 84.4%, an Activity (UACC-62) of 82.6% and an Activity (IGROV-1) of 66.8%. For the same molecule, the Activity (OVCAR-3) was 84.3%, the Activity (OVCAR-4) was 84.4% and the Activity (OVCAR-5) was 106.7%. For the same molecule, the Activity (OVCAR-8) was 88.9%, the Activity (NCI/ADR-RES) was 92% and the Activity (SK-OV-3) was 92.4%. For the same molecule, the Activity (786-0) was 99.1%, the Activity (A498) was 96.6% and the Activity (ACHN) was 85.4%. It also gave an Activity (CAKI-1) of 72%, an Activity (RXF 393) of 73.5% and an Activity (SN12C) of 104%. It also gave an Activity (TK-10) of 85.3%, an Activity (UO-31) of 82.3% and an Activity (PC-3) of 80.8%. The Activity (DU-145) was 100.2%, the Activity (MCF7) was 3.6% and the Activity (MDA-MB-231) was 100.6%. The Activity [2] was 96%, the Activity (T47D) was 57% and the Activity (MDA-MB-468) was 46.6%.
Work on `O=C1/C(=C\c2cn(C(=O)c3ccc(Cl)cc3)c3ccccc23)c2ccccc2N1C(=O)c1ccc(Cl)cc1` yielded an Activity (HL-60(TB)) of 54.1%, an Activity (K562) of 83.8% and an Activity (MOLT-4) of 61.5%. For the same molecule, the Activity [1] was 57.4%, the Activity (SR) was 56.1% and the Activity (A549) was 63.2%. The Activity (EKVX) was 70.7%, the Activity (HOP-62) was 61.3% and the Activity (NCI-H226) was 89.4%. It also gave an Activity (NCI-H23) of 83.1%, an Activity (NCI-H322M) of 98.5% and an Activity (NCI-H460) of 86%. The Activity (NCI-H522) was 6%, the Activity (COLO 205) was 104.7% and the Activity (HCT-116) was 65.1%. The Activity (HCT-15) was 65.8%, the Activity (HT-29) was 70.4% and the Activity (KM12) was 24.2%. It also gave an Activity (SW-620) of 93.1%, an Activity (SF-268) of 77.5% and an Activity (SF-295) of 101.9%. For the same molecule, the Activity (SF-539) was 67.3%, the Activity (SNB-19) was 98.2% and the Activity (SNB-75) was 54.4%. For the same molecule, the Activity (U-251) was 74.1%, the Activity (LOX IMVI) was 67.7% and the Activity (Malme-3M) was 126%. For the same molecule, the Activity (M14) was 79.1%, the Activity (MDA-MB-435) was 97.5% and the Activity (SK-MEL-2) was 49.8%. It also gave an Activity (SK-MEL-28) of 103%, an Activity (SK-MEL-5) of 74.8% and an Activity (UACC-62) of 88.9%. The Activity (IGROV-1) was 80%, the Activity (OVCAR-3) was 84.2% and the Activity (OVCAR-4) was 71.9%. It also gave an Activity (OVCAR-5) of 114.7%, an Activity (OVCAR-8) of 78.6% and an Activity (NCI/ADR-RES) of 83.4%. It also gave an Activity (SK-OV-3) of 77%, an Activity (786-0) of 93.7% and an Activity (A498) of 81%. For the same molecule, the Activity (ACHN) was 63.2%, the Activity (CAKI-1) was 73.8% and the Activity (RXF 393) was 83.2%. The Activity (SN12C) was 80.7%, the Activity (TK-10) was 55.3% and the Activity (UO-31) was 64.4%. For the same molecule, the Activity (PC-3) was 65.7%, the Activity (DU-145) was 85% and the Activity (MCF7) was 71.1%. The Activity (MDA-MB-231) was 81.2%, the Activity [2] was 80.5% and the Activity (T47D) was 61.7%. For the same molecule, the Activity (MDA-MB-468) was 51.7%.
